From article PMC7938327 (Journal of medicinal chemistry, 2017)
“Also recorded” adds a separate entry of the source.

Assays:
[1] = test system: A2058 human melanoma cells; assay: ATX-mediated in vitro invasion assay; format: cell-based; conditions: exogenous LPC and recombinant ATX; for inhibition of A2058 cell invasion, screen at 10 μM: compared with 30; for inhibition of A2058 cell invasion (in words): dose–response
[2] = target: T1, purified recombinant ENPP7 (Homo sapiens, UniProt Q6UWV6); assay: ENPP7 inhibition, pNPPC hydrolysis; format: biochemical; conditions: 10 μM pNPPC, 10 nM ENPP7, compound 0 to 10 μM; data not shown
T1 sequence (Q6UWV6 22-458): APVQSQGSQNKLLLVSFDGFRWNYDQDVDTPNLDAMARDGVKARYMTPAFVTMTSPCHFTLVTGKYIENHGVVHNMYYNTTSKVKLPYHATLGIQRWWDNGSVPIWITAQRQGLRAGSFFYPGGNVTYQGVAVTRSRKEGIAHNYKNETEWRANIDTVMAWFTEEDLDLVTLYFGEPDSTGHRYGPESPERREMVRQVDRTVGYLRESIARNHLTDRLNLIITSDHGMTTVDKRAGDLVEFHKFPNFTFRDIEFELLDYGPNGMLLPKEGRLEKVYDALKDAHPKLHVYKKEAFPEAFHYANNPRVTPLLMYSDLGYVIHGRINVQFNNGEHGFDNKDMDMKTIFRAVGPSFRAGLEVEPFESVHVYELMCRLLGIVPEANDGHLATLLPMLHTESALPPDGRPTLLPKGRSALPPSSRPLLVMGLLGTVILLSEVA
Outline: (§1)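 Purified recombinant enzyme (0 or 10 nM) was incubated with 10 μM pNPPC and 0–10 μM test compound in triplicate wells. Buffers were 100 mM Tris, 500 mM NaCl, 0.05% Triton, pH 9.0 for ENPP6, and 50 mM Tris, 150 mM NaCl, 10 mM taurocholate, pH 8.5 for ENPP7. Absorbance at 405 nm was read every 2 min for 1 h.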

[3] = test system: 4T1 breast cancer cell line; assay: Chemoresistance of 4T1 cells to paclitaxel; format: cell-based, mouse; conditions: for LD50 to PT with ATX inhibitor pretreatment: 24 h pretreatment with 3 μM compound, then PT 48 h
human recombinant ATX [4] = target: T2, human recombinant ATX (Homo sapiens, UniProt Q13822); assay: ATX nucleotide pyrophosphatase activity, pNP-TMP hydrolysis; format: biochemical; conditions: 1 mM pNP-TMP, 4 nM ATX, compound 0 to 1 μM
Outline: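 Human recombinant FLAG-tagged ATX was expressed in Sf9 insect cells and purified on anti-FLAG resin. Absorbance at 405 nm was read every 2 min for 1 h.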

[5] = In vitro stability in 4T1 cell culture by LC-MS; format: in vitro ADME, mouse; conditions: 40 h of exposure to 4T1 cells
human recombinant ATX [6] = target: T2, human recombinant ATX; assay: ATX lysophospholipase D activity, FS-3 hydrolysis; format: biochemical; conditions: for mechanism: FS-3 0 to 10 μM, inhibitor 0, 0.5 × IC50 or 2 × IC50, best global fit
LPA1 = LPA1 (Homo sapiens, UniProt Q92633); assay: LPA-mediated Ca2+ mobilization, LPA1 RH7777 cells; format: cell-based; conditions: for antagonist activity at LPA1 (in words): LPA1-elicited Ca2+ responses
LPA1, sequence (Q92633 whole entry, species assumed): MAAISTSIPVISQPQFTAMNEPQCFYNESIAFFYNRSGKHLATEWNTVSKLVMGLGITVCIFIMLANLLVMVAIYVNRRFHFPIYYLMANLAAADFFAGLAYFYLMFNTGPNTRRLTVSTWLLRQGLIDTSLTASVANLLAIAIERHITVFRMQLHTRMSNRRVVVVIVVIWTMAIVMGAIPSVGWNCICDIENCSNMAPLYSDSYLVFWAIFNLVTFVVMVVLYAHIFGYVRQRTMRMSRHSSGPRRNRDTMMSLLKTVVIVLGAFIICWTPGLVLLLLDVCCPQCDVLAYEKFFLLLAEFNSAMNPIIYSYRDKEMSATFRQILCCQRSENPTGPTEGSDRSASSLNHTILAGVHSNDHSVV
Outline: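 Rat hepatoma RH7777 cells stably expressing LPA1 were seeded at 5 × 10^4 per well on poly-L-lysine, left overnight, then serum-deprived 4 h in HEPES-Krebs buffer pH 7.4. Cells were loaded 30 min with 4.5 μg/mL Fura-2AM plus 0.45% Pluronic F-127. […] The 340/510 and 380/510 nm ratio was read every 3.42 s for 70 s, normalized to LPA Emax, and fitted by variable-slope regression for IC50.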

[7] = test system: 4T1-TaxR cancer stem-like cells (mammospheres); assay: 4T1-TaxR mammosphere viability with paclitaxel; format: cell-based, mouse
[8] = target: T3, purified recombinant ENPP6 (Homo sapiens, UniProt Q6UWR7); assay: ENPP6 inhibition, pNPPC hydrolysis; format: biochemical; conditions: 10 μM pNPPC, 10 nM ENPP6, compound 0 to 10 μM; data not shown
T3 sequence (Q6UWR7 23-440): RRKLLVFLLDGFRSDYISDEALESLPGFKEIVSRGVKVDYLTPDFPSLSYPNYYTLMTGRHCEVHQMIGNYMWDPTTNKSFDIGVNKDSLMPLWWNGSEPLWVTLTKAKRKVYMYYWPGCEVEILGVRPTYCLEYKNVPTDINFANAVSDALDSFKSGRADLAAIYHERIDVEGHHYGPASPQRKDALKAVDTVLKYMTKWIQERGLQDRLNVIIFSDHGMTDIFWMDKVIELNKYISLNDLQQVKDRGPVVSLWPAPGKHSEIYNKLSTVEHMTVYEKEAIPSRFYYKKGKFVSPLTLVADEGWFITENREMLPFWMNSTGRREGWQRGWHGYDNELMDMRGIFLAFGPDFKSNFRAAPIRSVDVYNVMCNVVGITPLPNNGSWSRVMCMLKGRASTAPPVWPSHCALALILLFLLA
Outline: as §1

LPA4 = LPA4 (Homo sapiens, UniProt Q99677); assay: LPA-mediated Ca2+ mobilization, LPA4 CHO cells; format: cell-based; conditions: read-out: LPA4 Emax
LPA4, sequence (Q99677 whole entry, species assumed): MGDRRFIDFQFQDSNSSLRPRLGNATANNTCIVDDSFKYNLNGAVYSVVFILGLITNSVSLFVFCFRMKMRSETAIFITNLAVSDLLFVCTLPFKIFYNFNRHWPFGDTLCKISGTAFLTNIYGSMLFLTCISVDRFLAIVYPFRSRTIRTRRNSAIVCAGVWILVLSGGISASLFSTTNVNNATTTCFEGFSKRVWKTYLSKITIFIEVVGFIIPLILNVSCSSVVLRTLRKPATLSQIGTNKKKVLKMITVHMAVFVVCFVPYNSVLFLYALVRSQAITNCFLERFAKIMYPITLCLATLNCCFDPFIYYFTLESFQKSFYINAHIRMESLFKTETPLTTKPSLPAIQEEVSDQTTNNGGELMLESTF

LPA5 = LPA5 (Homo sapiens, UniProt Q9H1C0); assay: LPA-mediated Ca2+ mobilization, LPA5 B103 cells; format: cell-based; conditions: LPA 18:1 alone; normalized to percentage of LPA 18:1 Emax
LPA5, sequence (Q9H1C0 whole entry, species assumed): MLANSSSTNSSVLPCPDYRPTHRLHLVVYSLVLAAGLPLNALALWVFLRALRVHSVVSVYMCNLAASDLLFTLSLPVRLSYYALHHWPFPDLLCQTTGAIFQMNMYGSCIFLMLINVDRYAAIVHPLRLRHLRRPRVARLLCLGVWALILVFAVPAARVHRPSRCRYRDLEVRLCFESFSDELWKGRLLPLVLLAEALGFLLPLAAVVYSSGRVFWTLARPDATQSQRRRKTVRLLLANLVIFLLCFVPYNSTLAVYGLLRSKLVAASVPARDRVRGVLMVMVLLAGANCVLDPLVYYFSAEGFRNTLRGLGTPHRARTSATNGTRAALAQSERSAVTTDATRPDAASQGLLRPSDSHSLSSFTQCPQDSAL

LPA2 = LPA2 (Homo sapiens, UniProt Q9HBW0); assay: LPA-mediated Ca2+ mobilization, LPA2 MEF cells; format: cell-based; conditions: read-out: LPA2 Emax
LPA2, sequence (Q9HBW0 whole entry, species assumed): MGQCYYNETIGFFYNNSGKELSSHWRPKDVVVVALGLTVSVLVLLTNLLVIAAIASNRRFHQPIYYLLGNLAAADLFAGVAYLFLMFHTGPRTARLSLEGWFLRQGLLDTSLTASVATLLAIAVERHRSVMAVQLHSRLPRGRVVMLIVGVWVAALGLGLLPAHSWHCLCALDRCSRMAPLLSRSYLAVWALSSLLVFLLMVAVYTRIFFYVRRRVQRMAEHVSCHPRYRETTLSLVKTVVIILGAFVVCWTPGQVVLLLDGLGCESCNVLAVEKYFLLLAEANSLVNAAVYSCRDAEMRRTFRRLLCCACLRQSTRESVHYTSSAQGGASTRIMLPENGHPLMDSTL

LPA3 = target: T4, LPA3 (Homo sapiens, UniProt Q9UBY5); assay: LPA-mediated Ca2+ mobilization, LPA3 RH7777 cells; format: cell-based; conditions: RH7777, read-out: LPA3 Emax
T4 sequence (Q9UBY5 1-353): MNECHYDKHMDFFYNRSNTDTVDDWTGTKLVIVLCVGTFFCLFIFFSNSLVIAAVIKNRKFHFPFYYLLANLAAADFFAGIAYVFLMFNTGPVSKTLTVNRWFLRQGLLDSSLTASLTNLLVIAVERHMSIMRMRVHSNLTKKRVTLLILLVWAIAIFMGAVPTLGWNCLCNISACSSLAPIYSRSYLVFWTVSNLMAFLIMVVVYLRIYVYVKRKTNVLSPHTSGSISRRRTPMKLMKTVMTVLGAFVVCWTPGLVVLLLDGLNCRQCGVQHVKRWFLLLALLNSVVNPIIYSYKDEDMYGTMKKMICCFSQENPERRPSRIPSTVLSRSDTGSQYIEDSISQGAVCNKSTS

| Structure (SMILES) | inhibition of A2058 cell invasion, screen at 10 μM [1] | inhibition of A2058 cell invasion (in words) [1] | inhibitory activity for ENPP7 [2] | LD50 to PT with ATX inhibitor pretreatment [3] [nM] | pNP-TMP inhibition (human recombinant ATX [4]) | in vitro stability (in words) [5] | mechanism (human recombinant ATX [6]) | antagonist activity at LPA1 (in words) (LPA1) | inhibitory activity for ENPP6 [8] | further results |
| --- | --- | --- | --- | --- | --- | --- | --- | --- | --- | --- |
| O=C(Nc1cc(F)c(F)c(F)c1)c1cc(S(=O)(=O)N2CCOCC2)c(Cl)cc1Cl [Compound 3b, 2,4-Dichloro-5-(morpholinosulfonyl)-N-(3,4,5-trifluorophenyl)-benzamide] | as effective as 30 | inhibit ATX-dependent invasion; also recorded: dose dependently decreased A2058 cell invasion | lack inhibitory action | 127 | sparing effects on hydrolysis of the nucleotide substrate pNP-TMP and none | significant stability | competitive | weak antagonist action; also recorded: exhibited antagonist activity; also recorded: effective in antagonizing LPA1-elicited Ca^2+ responses | lack inhibitory action | resensitization of cancer stem-like cells to PT (in words) ([7]; 4T1-TaxR cells): potently reduced in vitro chemotherapeutic resistance; also recorded: effectively resensitized; further reduction of cell viability compared to PT alone ([7]; 4T1-TaxR mammospheres, PT 100 nM, compound 5 μM, 3 days): 25–30% |
| O=C(Nc1cc(F)c(Cl)c(F)c1)c1cc(S(=O)(=O)N2CCOCC2)c(Cl)cc1Cl [Compound 3f, 2,4-Dichloro-N-(4-chloro-3,5-difluorophenyl)-5-(morpholinosulfonyl)benzamide] | as effective as 30 | dose dependently decreased A2058 cell invasion | lack inhibitory action | 66 | none | significant stability | competitive | weak antagonist action; also recorded: exhibited antagonist activity; also recorded: effective in antagonizing LPA1-elicited Ca^2+ responses | lack inhibitory action |  |
| O=S(=O)(c1cc(C(=S)Nc2cc(F)c(F)c(F)c2)c(Cl)cc1Cl)N1CCOCC1 [Compound 14, 2,4-Dichloro-5-(morpholinosulfonyl)-N-(3,4,5-trifluorophenyl)-benzothioamide] | as effective as 30 | inhibit ATX-dependent invasion; also recorded: dose dependently decreased A2058 cell invasion |  |  | none | significant stability | competitive |  |  | fold IC50 improvement relative to parent compound 3 (human recombinant ATX [6]; ATX, FS-3): 3 fold; ATX inhibitory activity (in words) (human recombinant ATX [6]; FS-3 substrate): retained similar inhibitory activity as the amide analogues |
| CCCCCCCC/C=C\CCCCCCCC(=O)OCC(O)COP(=O)(O)O (stereo not drawn) [LPA 18:1] |  |  |  |  |  |  |  |  |  | Emax (LPA4): 100%; LPA5 μEmax (LPA5): 100.00 ± 0.00; Emax (LPA1; RH7777, read-out: LPA1 Emax): 100%; Emax (LPA2): 100%; Emax (LPA3): 100% |
| CC(=O)O[C@H]1C(=O)[C@@]2(C)[C@H]([C@H](OC(=O)c3ccccc3)[C@]3(O)C[C@H](OC(=O)[C@H](O)[C@@H](NC(=O)c4ccccc4)c4ccccc4)C(C)=C1C3(C)C)[C@]1(OC(C)=O)CO[C@@H]1C[C@@H]2O [PT, paclitaxel, reference compound] |  |  |  |  |  |  |  |  |  | PT LD50 for reducing cell growth by 50%, applied alone ([3]; PT 48 h, no ATX inhibitor): 202 nM |
